We go through two molecules from PMC3442410 (Molecular Biology of the Cell, 2012).

Experiment [1] concerns SM synthesis. The experiment can be described thus: 25OH-activated SM synthesis. It counts as cell-based, CHO cells. The following applies: 25OH 6 μM, 6 h. Summed up:
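OSBP-deficient CHO cells (stable lentiviral shOSBP) grown in DMEM with 5% fetal calf serum, transiently transfected for 48 h (Lipofectamine 2000) with OSBP constructs carrying three silent shRNA-resistant mutations. Cells then treated with 25OH (6 μM) or solvent control for 6 h. SM and ceramide synthesis measured by [3H]serine incorporation. Mean and SEM of three experiments.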

Experiment [2] has as its target T1, OSBP (Oryctolagus cuniculus, UniProt P16258).
T1 sequence (P16258 1-809): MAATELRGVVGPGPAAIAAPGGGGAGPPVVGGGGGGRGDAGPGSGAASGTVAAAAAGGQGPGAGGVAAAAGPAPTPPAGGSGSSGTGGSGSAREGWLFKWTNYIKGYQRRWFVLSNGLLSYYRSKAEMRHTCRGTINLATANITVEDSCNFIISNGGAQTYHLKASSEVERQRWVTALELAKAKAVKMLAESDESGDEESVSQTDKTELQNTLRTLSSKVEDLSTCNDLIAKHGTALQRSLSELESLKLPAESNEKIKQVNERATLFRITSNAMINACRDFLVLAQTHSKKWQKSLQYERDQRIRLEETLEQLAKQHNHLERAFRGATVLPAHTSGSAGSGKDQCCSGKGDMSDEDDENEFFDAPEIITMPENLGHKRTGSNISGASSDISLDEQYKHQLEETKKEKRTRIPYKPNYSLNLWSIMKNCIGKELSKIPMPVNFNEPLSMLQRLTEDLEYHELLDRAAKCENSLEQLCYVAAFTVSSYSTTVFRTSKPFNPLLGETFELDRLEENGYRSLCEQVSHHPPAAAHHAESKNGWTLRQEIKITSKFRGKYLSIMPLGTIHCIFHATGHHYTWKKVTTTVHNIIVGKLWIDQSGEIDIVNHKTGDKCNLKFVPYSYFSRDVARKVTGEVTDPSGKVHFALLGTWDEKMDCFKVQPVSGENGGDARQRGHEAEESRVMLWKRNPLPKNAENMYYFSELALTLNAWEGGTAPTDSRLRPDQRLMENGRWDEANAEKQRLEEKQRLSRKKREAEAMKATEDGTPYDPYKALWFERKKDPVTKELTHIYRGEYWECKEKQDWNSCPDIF
The experiment can be described thus: Specific binding of [3H]25OH by purified OSBP. The arrangement: species or system rabbit. Summed up:
(§1)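 His-tagged (C-terminal V5-His) rabbit OSBP or mutant expressed in Sf21 cells by baculovirus, purified and kept in Tris-HCl pH 7.4/250 mM NaCl. 12 pmol protein incubated with [3H]25OH in 10 mM HEPES pH 7.4, 100 mM KCl, 2% polyvinyl alcohol at 4°C, 16 h. Charcoal-dextran added for 30 min, then spun 10,000 × g, 10 min. Supernatant bound sterol counted by scintillation. Specific binding is total minus binding with 40-fold excess unlabeled 25OH.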

In experiment [3] the target is T2, OSBP-S3E (Oryctolagus cuniculus, UniProt P16258, S381E/S384E/S387E).
T2 sequence (P16258 2-809 S381E/S384E/S387E limits assumed): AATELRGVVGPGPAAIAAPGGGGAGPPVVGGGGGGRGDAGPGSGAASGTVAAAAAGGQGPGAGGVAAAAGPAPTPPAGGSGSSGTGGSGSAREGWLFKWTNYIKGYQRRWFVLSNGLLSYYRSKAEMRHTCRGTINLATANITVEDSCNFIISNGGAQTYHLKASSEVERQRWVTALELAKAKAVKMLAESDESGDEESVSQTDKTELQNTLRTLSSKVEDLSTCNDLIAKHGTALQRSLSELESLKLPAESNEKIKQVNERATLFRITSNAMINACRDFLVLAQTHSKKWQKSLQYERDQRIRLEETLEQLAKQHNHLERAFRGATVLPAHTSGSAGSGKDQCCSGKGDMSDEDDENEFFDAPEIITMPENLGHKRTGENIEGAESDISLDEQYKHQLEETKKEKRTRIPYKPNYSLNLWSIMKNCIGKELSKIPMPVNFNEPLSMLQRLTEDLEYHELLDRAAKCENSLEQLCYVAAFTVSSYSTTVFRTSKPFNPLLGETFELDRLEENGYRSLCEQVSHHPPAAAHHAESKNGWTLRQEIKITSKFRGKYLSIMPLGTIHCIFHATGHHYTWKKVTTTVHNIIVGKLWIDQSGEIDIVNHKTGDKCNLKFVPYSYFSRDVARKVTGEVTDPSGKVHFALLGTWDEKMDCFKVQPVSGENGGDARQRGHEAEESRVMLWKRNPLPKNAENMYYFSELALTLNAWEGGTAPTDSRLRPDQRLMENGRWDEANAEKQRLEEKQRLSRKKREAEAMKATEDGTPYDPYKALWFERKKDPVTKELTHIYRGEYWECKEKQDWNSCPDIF
The experiment can be described thus: Specific binding of [3H]25OH by purified OSBP-S3E. More on the design: species or system rabbit. Summed up:
as §1

Experiment [4] has as its target T3, OSBP-S381A (Oryctolagus cuniculus, UniProt P16258, S381A).
T3 sequence (P16258 1-809 S381A): T1 sequence (P16258 1-809) with S381A
The experiment can be described thus: Specific binding of [3H]25OH by purified OSBP-S381A. The arrangement: species or system rabbit. A digest of the protocol: as §1

The target in experiment [5] is T4, OSBP-S5E (Oryctolagus cuniculus, UniProt P16258, S381E/S384E/S387E/S388E/S391E).
T4 sequence (P16258 1-809 S381E/S384E/S387E/S388E/S391E): T1 sequence (P16258 1-809) with S381E, S384E, S387E, S388E, S391E
Briefly: Specific binding of [3H]25OH by purified OSBP-S5E. More on the design: species or system rabbit. Summed up:
as §1

Experiment [6] addresses T1, OSBP. The experiment can be described thus: Direct extraction of radiolabeled PI or PI. The experiment is classed as binding, rabbit. Conditions: OSBP 50 pmol; liposomes with 0.5 mol% [32P]PI(4)P; compared with [3H]PI.
The mark [7] stands for this setting: [3H]25OH, 12 pmol protein, 4°C, 16 h.

Where a chain is given by its changes, count along the chain named.

The term Kd denotes the free concentration of one partner at which half of the binding sites on the other are occupied at equilibrium, for simple one-to-one binding. Low readings indicate a tighter complex, high ones a looser complex. Take `C[C@H](CCCC(C)(C)O)[C@H]1CC[C@H]2[C@@H]3CC=C4C[C@@H](O)CC[C@]4(C)[C@H]3CC[C@]12C` [25OH, 25-hydroxycholesterol]: the “activation of SM synthesis” value in experiment [1] (deficient CHO cells expressing S381A/S3A, S5E/S3D or S5E/S3A double mutants) is recorded as 2.5 fold; in experiment [1] (deficient CHO cells expressing wild-type OSBP), 2.5 fold. In addition, the Kd stood at 28 ± 5 nM in experiment [2], 58 ± 14 nM in experiment [3], 51 ± 12 nM in experiment [4] and 35 ± 9 nM in experiment [5]. The Bmax in experiment [2] (setting [7]) is 0.63 ± 0.05; in experiment [3] (setting [7]) it was 0.49 ± 0.15; in experiment [4] (setting [7]), 0.68 ± 0.11. The “binding capacity (Bmax)” value in experiment [5] (setting [7]) turned out to be 2.0 ± 0.26.

As to “phosphatidylinositol 4-phosphate [PI(4)P]”, the “extraction from liposomes into supernatant” value in experiment [6] is given as “extracted significantly more”.
